In ChEMBL document CHEMBL1136441, “The design and synthesis of novel orally active inhibitors of AP-1 and NF-kappaB mediated transcriptional activation. SAR of in vitro and in vivo studies” (Bioorg Med Chem Lett, 2003):

Legend:
[1] = Inhibition of AP-1 and NF-kB mediated transcriptional activation in Jurkat T-cells; assay type: functional, cell-based; conditions: Homo sapiens
Method in brief: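 Jurkat T-cell luciferase reporter lines, stably transfected with either an NF-kB site (MHC promoter) fused to a minimal SV-40 promoter, or an AP-1 site (collagenase promoter). Cells at 1×10⁶/mL in medium with 10% serum-plus were plated 18 h ahead. Compound in 0.2% DMSO/H₂O was added for 0.5 h at 37 °C, then PMA plus PHA (1 ug/mL) for 5 h. Lysate luminescence was read; IC50 is 50% of control luciferase.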

[2] = test system: Caco-2; test: Caco-2 permeability coefficient value was determined

Compound | IC50 [1] | Pc [2]
CC1=CC(=O)N(Nc2nc(C(F)(F)F)nc3cc(N4CCCCC4)ccc23)C1=O | 200 nM | –
CC1=CC(=O)N(Nc2nc(C(F)(F)F)nc3ccc(S(C)(=O)=O)cc23)C1=O | 9000 nM | –
COc1ccc2c(NN3C(=O)C=C(C)C3=O)nc(-c3cccs3)nc2c1 | 20 nM | –
COc1cccc2c(NN3C(=O)C=C(C)C3=O)nc(-c3cccs3)nc12 | 50 nM | –
CC1=CC(=O)N(Nc2nc(-c3cccs3)nc3ccccc23)C1=O | 60 nM | –
COc1cc2nc(-c3cccs3)nc(NN3C(=O)C=C(C)C3=O)c2cc1OC | 50 nM | –
CC1=CC(=O)N(Nc2nc(C(F)(F)F)nc3ccc(O)cc23)C1=O | 100 nM | –
COc1cccc2nc(C(F)(F)F)nc(NN3C(=O)C=C(C)C3=O)c12 | 10 nM | 1.49e-06 cm/s
CC1=CC(=O)N(Nc2nc(-c3cccs3)nc3cccc(C)c23)C1=O | 20 nM | –
CSc1ccc2nc(C(F)(F)F)nc(NN3C(=O)C=C(C)C3=O)c2c1 | 80 nM | –
COc1cc2c(NN3C(=O)C=C(C)C3=O)nc(-c3cccs3)nc2c(OC)c1OC | 40 nM | –
CC1=CC(=O)N(Nc2nc(C(F)(F)F)nc3cccc(C)c23)C1=O | 400 nM | –
CC1=CC(=O)N(Nc2nc(-c3cccs3)nc3cc(N(C)C)ccc23)C1=O | 40 nM | 1.41e-06 cm/s
CC1=CC(=O)N(Nc2nc(C(F)(F)F)nc3cc(N(C)C)ccc23)C1=O | 20 nM | 1.68e-06 cm/s
COc1ccc2nc(-c3cccs3)nc(NN3C(=O)C=C(C)C3=O)c2c1 | 3 nM | 1.62e-06 cm/s

The remaining molecules from weak to strong by IC50 [1], led by results:

IC50 [1] | Compound | Pc [2]
1000 nM | CC1=CC(=O)N(Nc2nc(C(F)(F)F)nc3ccc([S+](C)[O-])cc23)C1=O (stereo not drawn) | –
200 nM | CC1=CC(=O)N(Nc2nc(-c3cccs3)nc3cc(N4CCOCC4)ccc23)C1=O | –
100 nM | CC1=CC(=O)N(Nc2nc(C(F)(F)F)nc3ccccc23)C1=O | –
100 nM | CC1=CC(=O)N(Nc2nc(-c3ccccc3)nc3ccccc23)C1=O | –
50 nM | CC1=CC(=O)N(Nc2nc(-c3cccs3)nc3cccc(F)c23)C1=O | –
30 nM | COc1ccc2nc(C(F)(F)F)nc(NN3C(=O)C=C(C)C3=O)c2c1 | –
20 nM | CC1=CC(=O)N(Nc2nc(-c3cccs3)nc3ccc(Cl)cc23)C1=O | –
8 nM | COc1cccc2nc(-c3cccs3)nc(NN3C(=O)C=C(C)C3=O)c12 [AS-602868] | 1.41e-05 cm/s
